Only a selection was taken, and hits are over-represented in it overall.
T cruzi HTS – inhibitors of intracellular Trypanosoma cruzi | activity score (inhibition), % at 5.01 µM | 22,000 tested, 4.9% active | intracellular Trypanosoma cruzi in host cells, plate reader | AID 651903; in the data active = activity score above about 55%;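 note: parasites and compound incubated about four days before reading; 0% = median of neutral control wells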
INS-1E ATP HTS – INS-1E beta cell protection from cytokine death; INS-1E cytokine-induced death, ATP luminescence, 48 h; normalised: neutral wells 0, positive control 100; protection from cytokine-induced ATP loss, % at 10 µM; 20,000 tested, 0.1% active;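 active = mean replicate protection from cytokine-induced ATP loss at least 50% and at least 75% of replicates each reaching 50%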
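Assay system – rat INS-1E insulinoma cell line · Quantity – 8000 cells per well · Buffer or medium – RPMI without phenol red, 5% FBS · Schedule – 48 h co-treatment, 10 min post-lysis read · Technique – luminescent ATP assay (CellTiter-Glo)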
A1 apoptosis 2 – blocks A1, raising caspase activity. 24,000 tested, under 10 active. caspase activation, % (test concentration not listed). MEF A1-2A-BIM cells, caspase-Glo luminescence, 3 h; percent of clofoctol response, DMSO zero. AID 2465; in the data active = caspase activation above about 5.9%
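Material: A1-2A-BIM-expressing MEF cells. Buffer or medium: RPMI-1640 plus 10% FBS. Incubation: cells settled overnight, compound exposure 3 h at 37 °C, 5% CO2. Signal: Caspase-Glo 3/7 luminescence, 1 h at room temperature.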
* hit, by the source's call; nt = not tested or not shown.

SMILES	T cruzi HTS	INS-1E ATP HTS	A1 apoptosis 2
Cc1ccc(S(=O)(=O)N(C)C[C@H]2Oc3c(NC(=O)Nc4ccc(C(F)(F)F)cc4)cccc3C(=O)N([C@H](C)CO)C[C@H]2C)cc1	38	-36	nt
COc1ccc(S(=O)(=O)Nc2ccc3c(c2)C(=O)N([C@H](C)CO)C[C@H](C)[C@H](CN(C)Cc2ccc(C(=O)Nc4ccccc4N)cc2)OCCCC[C@@H](C)O3)cc1	46	-1	-1
C[C@@H]1CN([C@@H](C)CO)C(=O)Cc2cc(NC(=O)CCC(F)(F)F)ccc2O[C@H]1CN(C)Cc1ccc(-c2ccccc2)cc1	nt	nt	2
O=C(CCCCCCC(=O)Nc1ccccc1O)N/N=C/[C@H](O)[C@@H](O)[C@H](O[C@@H]1O[C@H](CO)[C@H](O)[C@H](O)[C@H]1O)[C@H](O)CO	1	-14	nt
Cc1noc(C)c1S(=O)(=O)Nc1ccc2c(c1)C(=O)N([C@@H](C)CO)C[C@@H](C)[C@@H](CN(C)Cc1ccc(Cl)c(Cl)c1)O2	50	-4	nt
COc1ccc(S(=O)(=O)N(C)C[C@@H]2Oc3ccc(NS(=O)(=O)c4ccc(Cl)cc4)cc3CC(=O)N([C@@H](C)CO)C[C@@H]2C)cc1	-38	3	1
COc1ccc(S(=O)(=O)N(C)C[C@H]2Oc3ccc(NS(=O)(=O)c4ccc(Cl)cc4)cc3CC(=O)N([C@H](C)CO)C[C@H]2C)cc1	67*	-8	nt
C[C@@H]1CCCCO[C@@H](CN(C)C(=O)Nc2ccc(C(F)(F)F)cc2)[C@@H](C)CN([C@H](C)CO)C(=O)c2cc(NS(=O)(=O)c3cccs3)ccc2O1	57*	-13	0
C[C@H](CO)N1C[C@H](C)[C@H](CN(C)Cc2cccc(C(F)(F)F)c2)Oc2ncc(-c3cc4ccccc4o3)cc2C1=O	90*	nt	nt
C[C@H]1CN([C@@H](C)CO)C(=O)Cc2cc(NC(=O)Nc3ccccc3)ccc2O[C@@H]1CN(C)Cc1ccc(Oc2ccccc2)cc1	49	-26	nt
C[C@@H]1CCCCO[C@H](CN(C)C(=O)NC2CCCCC2)[C@@H](C)CN([C@H](C)CO)C(=O)c2cc(NC(=O)Nc3ccc(C(F)(F)F)cc3)ccc2O1	64*	-9	nt
C[C@@H]1CCCCO[C@@H](CN(C)C(=O)Nc2ccc3c(c2)OCO3)[C@@H](C)CN([C@@H](C)CO)C(=O)c2cc(NC(=O)Nc3ccc(C(F)(F)F)cc3)ccc2O1	nt	nt	0
CC(C)NC(=O)Nc1cccc2c1O[C@H](CN(C)Cc1ccc(C(=O)Nc3ccccc3N)cc1)[C@H](C)CN([C@H](C)CO)C2=O	51	-5	0
COC(=O)[C@H](Cc1ccccc1)N1C(=O)O[C@H](Cc2ccccc2)[C@@H]1/C=C/C1CC1	nt	nt	0
C[C@@H]1CN([C@H](C)CO)C(=O)c2cc(NS(=O)(=O)c3ccc(F)cc3)ccc2O[C@H]1CN(C)Cc1ccc(Cl)c(Cl)c1	7	-11	nt
COc1ccc([Si](C)(C)[C@@H]2[C@@H](CC(=O)N3CCC[C@H]3CO)O[C@]3(C(=O)N(Cc4ccc(I)cc4)c4ccccc43)[C@H]2C)cc1	nt	nt	0
COc1ccc(S(=O)(=O)Nc2cccc3c2O[C@H](CN(C)C(=O)Nc2ccc(F)cc2)[C@@H](C)CN([C@H](C)CO)C3=O)cc1	6	-2	nt
C[C@@H]1CN([C@H](C)CO)C(=O)c2cc(NC(=O)Nc3ccc(F)cc3)ccc2O[C@@H](C)CCCCO[C@H]1CN(C)C(=O)Nc1ccc(C(F)(F)F)cc1	nt	nt	0
C[C@@H]1CN([C@@H](C)CO)C(=O)c2cc(NS(=O)(=O)c3ccc(Cl)cc3)ccc2O[C@@H]1CN(C)Cc1ccc(C(F)(F)F)cc1	84*	-31	-1
C[C@H](CO)N1C[C@H](C)[C@@H](CN(C)Cc2ccccc2)Oc2ccc(N(C)C)cc2CC1=O	nt	nt	0
C[C@@H]1CN([C@H](C)CO)C(=O)Cc2cc(N(C)C)ccc2O[C@H]1CN(C)Cc1ccc(Oc2ccccc2)cc1	57*	-27	nt
O=C1O[C@H](c2ccccc2)[C@H](c2ccccc2)N2[C@H]1[C@@H](C(=O)N1CCCCCCC1)[C@]1(C(=O)Nc3ccccc31)[C@H]2c1ccc(O)cc1	nt	nt	-1
C[C@@H]1CN([C@H](C)CO)C(=O)Cc2cc(NC(=O)NC3CCCCC3)ccc2O[C@H]1CN(C)Cc1ccc(-c2ccccc2)cc1	75*	-27	nt
CC(=O)n1cc([C@H]2C=C(C(=O)N3CCN(C)CC3)O[C@@H](OCc3ccc(CO)cc3)C2)c2ccccc21	nt	nt	0

High-throughput results (PubChem)
